The values below come from ChEMBL document CHEMBL3627690, “Scaffold-Hopping and Structure-Based Discovery of Potent, Selective, And Brain Penetrant N-(1H-Pyrazol-3-yl)pyridin-2-amine Inhibitors of Dual Leucine Zipper Kinase (DLK, MAP3K12)” (J Med Chem, 2015).

For series [1], the target named is T1, Mitogen-activated protein kinase kinase kinase 12 (Homo sapiens) (UniProt Q12852).
T1 sequence (whole entry): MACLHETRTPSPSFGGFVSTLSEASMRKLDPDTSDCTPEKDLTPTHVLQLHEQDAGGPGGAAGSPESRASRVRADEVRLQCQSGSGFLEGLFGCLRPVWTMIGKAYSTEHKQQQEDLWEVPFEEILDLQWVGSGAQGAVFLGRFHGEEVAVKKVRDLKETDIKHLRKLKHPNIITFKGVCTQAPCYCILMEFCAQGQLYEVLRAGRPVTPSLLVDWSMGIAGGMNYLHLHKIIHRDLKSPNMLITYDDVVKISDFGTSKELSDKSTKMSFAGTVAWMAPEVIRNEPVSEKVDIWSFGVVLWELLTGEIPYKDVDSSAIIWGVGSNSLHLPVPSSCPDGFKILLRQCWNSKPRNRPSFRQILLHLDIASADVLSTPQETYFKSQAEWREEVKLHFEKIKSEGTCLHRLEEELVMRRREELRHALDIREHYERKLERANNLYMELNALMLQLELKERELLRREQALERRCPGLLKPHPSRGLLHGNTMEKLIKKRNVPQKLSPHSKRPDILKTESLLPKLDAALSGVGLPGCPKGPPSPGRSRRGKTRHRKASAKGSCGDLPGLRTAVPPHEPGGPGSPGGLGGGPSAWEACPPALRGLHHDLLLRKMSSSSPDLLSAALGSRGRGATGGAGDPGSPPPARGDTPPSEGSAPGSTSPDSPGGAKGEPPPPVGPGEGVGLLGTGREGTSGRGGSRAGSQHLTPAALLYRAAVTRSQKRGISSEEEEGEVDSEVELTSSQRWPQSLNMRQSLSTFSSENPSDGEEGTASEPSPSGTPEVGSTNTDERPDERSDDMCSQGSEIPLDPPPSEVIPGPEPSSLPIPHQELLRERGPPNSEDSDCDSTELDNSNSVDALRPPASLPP
Description: Inhibition of Flag DLK (unknown origin) transfected in HEK293 cells assessed as reduction of phosphorylation of c-Jun at 0.1 to 10 uM incubated for 5 hrs measured by Western blot analysis. It is filed as cell-based. In outline:
(§1)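 HEK293 cells were transfected with Flag-tagged DLK, with kinase-dead DLK K152A as comparator, 24 h before compound addition. Cells were then exposed to compound for 5 h. Phospho-MKK4, phospho-MKK7, phospho-JNK and phospho-c-Jun were probed.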
(A western blot detects proteins with antibodies after separation by electrophoresis.)

Series [2] addresses Mitogen-activated protein kinase 3 (Homo sapiens) (UniProt P27361). Put plainly: Inhibition of ERK1 (unknown origin) at 1 uM by FRET method. In outline: (§2)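 SelectScreen panel of 58 kinases, each tested at a single 1 µM compound concentration. Read-out was Z′-LYTE FRET of labeled peptide phosphorylation, run by the vendor's protocols, reported as percent inhibition.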
In series [3] the target is Tyrosine-protein kinase ABL1 (Homo sapiens) (UniProt P00519). Put plainly: Inhibition of Abl (unknown origin) at 1 uM by FRET method. In outline: as §2
Series [4] has as its target T1, Mitogen-activated protein kinase kinase kinase 12 (Homo sapiens). Description: Inhibition of Flag DLK (unknown origin) transfected in HEK293 cells assessed as reduction of phosphorylation of JNK at 0.1 to 10 uM incubated for 5 hrs measured by Western blot analysis. It is filed as cell-based. In outline:
as §1

The target of series [5] is Tyrosine-protein kinase Lck (Homo sapiens) (UniProt P06239). Put plainly: Inhibition of Lck (unknown origin) at 1 uM by FRET method. A digest of the protocol:
as §2

The nature of series [6]: Half life in […] rat at 0.4 or 1 mg/kg, iv and 1 or 5 mg/kg, po. It is filed as ADME, organism-based. The following applies: in vivo. A digest of the protocol:
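Rat PK used iv dosing at 0.4 or 1 mg/kg in 60% PEG solution and po dosing at 1 or 5 mg/kg as an aqueous 1% methylcellulose suspension. Free clearance is CL/fu, where fu is the fraction unbound in plasma.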

The target in series [7] is Mitogen-activated protein kinase kinase kinase 10 (Homo sapiens, UniProt Q02779). The note with it: 1 uM.
The target in series [8] is Vascular endothelial growth factor receptor 2 (Homo sapiens) (UniProt P35968). Description: Inhibition of KDR (unknown origin) at 1 uM by FRET method. A digest of the protocol:
as §2

Series [9] has as its target Epidermal growth factor receptor (Homo sapiens) (UniProt P00533). Description: Inhibition of EGFR (unknown origin) at 1 uM by FRET method. A digest of the protocol: as §2
Series [10] addresses Mast/stem cell growth factor receptor Kit (Homo sapiens, UniProt P10721). Put plainly: Inhibition of Kit (unknown origin) at 1 uM by FRET method. A digest of the protocol:
as §2

The target in series [11] is Cyclin-dependent kinase 1/cyclin B1 (Homo sapiens) (UniProt P06493+P14635). Description: Inhibition of CDK1/cyclinB (unknown origin) at 1 uM by FRET method. It is filed as protein-complex assay. In outline:
as §2

Series [12] concerns the target T2, High affinity nerve growth factor receptor (Homo sapiens, UniProt P04629). Description: Inhibition of TrkA (unknown origin) at 1 uM by FRET method. In outline: (§3)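 Single-point screen at 1 uM against a panel of 58 representative kinases. Readout was labeled-peptide phosphorylation by FRET (Z′-LYTE), using the vendor's protocols.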
Series [13] in a line: Neuroprotective activity in Wistar rat DRG neuronal cells by neurodegeration assay. It is filed as functional, cell-based.
Series [14] concerns the target Mitogen-activated protein kinase 14 (Homo sapiens) (UniProt Q16539). Put plainly: Inhibition of p38alpha (unknown origin) at 1 uM by FRET method. In outline:
as §3

For series [15], the target named is Dual specificity mitogen-activated protein kinase kinase 1 (Homo sapiens) (UniProt Q02750). Description: Inhibition of MEK1 (unknown origin) at 1 uM by FRET method. In outline:
as §2

Series [16] addresses Mitogen-activated protein kinase kinase kinase 11 (Homo sapiens, UniProt Q16584). Put plainly: Inhibition of MLK3 (unknown origin) by FRET method. In outline:
(§4)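 Biochemical IC50 determination from a 10-point dose-response in an enzymatic Z′-LYTE assay. Labeled-peptide phosphorylation was read by FRET under the vendor's protocols.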

The target of series [17] is BDNF/NT-3 growth factors receptor (Homo sapiens, UniProt Q16620). Description: Inhibition of TrkB (unknown origin) by FRET method. A digest of the protocol: as §4
In series [18] the target is CDK8/Cyclin C (Homo sapiens) (UniProt P49336+P24863). Description: Inhibition of […]/cyclinC (unknown origin) at 1 uM by FRET method. It is filed as protein-complex assay. A digest of the protocol: as §2
The target in series [19] is Rho-associated protein kinase 1 (Homo sapiens) (UniProt Q13464). Put plainly: Inhibition of ROCK1 (unknown origin) at 1 uM by FRET method. In outline:
as §3

In series [20] the target is Ephrin type-A receptor 2 (Homo sapiens) (UniProt P29317). Description: Inhibition of EphA2 (unknown origin) at 1 uM by FRET method. In outline: as §2
A short description of series [21]: Tmax in mouse at 50 mg/kg, po. It is filed as ADME, organism-based. The following applies: in vivo. In outline:
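Mice were dosed orally at 50 mg/kg as a methylcellulose suspension. Exposure was sampled over 0–6 h, and free brain concentration was determined at 6 h.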

In series [22] the target is T2, High affinity nerve growth factor receptor. Put plainly: Inhibition of TrkA (unknown origin) by FRET method. In outline: as §4
In series [23] the target is Ribosomal protein S6 kinase alpha-3 (Homo sapiens) (UniProt P51812). Description: Inhibition of Rsk2 (unknown origin) at 1 uM by FRET method. In outline: as §3
Series [24] concerns the target Casein kinase II subunit alpha (Homo sapiens) (UniProt P68400). Put plainly: Inhibition of CK2alpha1 (unknown origin) at 1 uM by FRET method. A digest of the protocol:
as §2

The source made the active and inactive calls. A value given as a limit tells only on which side of the number the result lay.

Sequence of Rho-associated protein kinase 1 (Homo sapiens) (Q13464 2-1354 limits assumed): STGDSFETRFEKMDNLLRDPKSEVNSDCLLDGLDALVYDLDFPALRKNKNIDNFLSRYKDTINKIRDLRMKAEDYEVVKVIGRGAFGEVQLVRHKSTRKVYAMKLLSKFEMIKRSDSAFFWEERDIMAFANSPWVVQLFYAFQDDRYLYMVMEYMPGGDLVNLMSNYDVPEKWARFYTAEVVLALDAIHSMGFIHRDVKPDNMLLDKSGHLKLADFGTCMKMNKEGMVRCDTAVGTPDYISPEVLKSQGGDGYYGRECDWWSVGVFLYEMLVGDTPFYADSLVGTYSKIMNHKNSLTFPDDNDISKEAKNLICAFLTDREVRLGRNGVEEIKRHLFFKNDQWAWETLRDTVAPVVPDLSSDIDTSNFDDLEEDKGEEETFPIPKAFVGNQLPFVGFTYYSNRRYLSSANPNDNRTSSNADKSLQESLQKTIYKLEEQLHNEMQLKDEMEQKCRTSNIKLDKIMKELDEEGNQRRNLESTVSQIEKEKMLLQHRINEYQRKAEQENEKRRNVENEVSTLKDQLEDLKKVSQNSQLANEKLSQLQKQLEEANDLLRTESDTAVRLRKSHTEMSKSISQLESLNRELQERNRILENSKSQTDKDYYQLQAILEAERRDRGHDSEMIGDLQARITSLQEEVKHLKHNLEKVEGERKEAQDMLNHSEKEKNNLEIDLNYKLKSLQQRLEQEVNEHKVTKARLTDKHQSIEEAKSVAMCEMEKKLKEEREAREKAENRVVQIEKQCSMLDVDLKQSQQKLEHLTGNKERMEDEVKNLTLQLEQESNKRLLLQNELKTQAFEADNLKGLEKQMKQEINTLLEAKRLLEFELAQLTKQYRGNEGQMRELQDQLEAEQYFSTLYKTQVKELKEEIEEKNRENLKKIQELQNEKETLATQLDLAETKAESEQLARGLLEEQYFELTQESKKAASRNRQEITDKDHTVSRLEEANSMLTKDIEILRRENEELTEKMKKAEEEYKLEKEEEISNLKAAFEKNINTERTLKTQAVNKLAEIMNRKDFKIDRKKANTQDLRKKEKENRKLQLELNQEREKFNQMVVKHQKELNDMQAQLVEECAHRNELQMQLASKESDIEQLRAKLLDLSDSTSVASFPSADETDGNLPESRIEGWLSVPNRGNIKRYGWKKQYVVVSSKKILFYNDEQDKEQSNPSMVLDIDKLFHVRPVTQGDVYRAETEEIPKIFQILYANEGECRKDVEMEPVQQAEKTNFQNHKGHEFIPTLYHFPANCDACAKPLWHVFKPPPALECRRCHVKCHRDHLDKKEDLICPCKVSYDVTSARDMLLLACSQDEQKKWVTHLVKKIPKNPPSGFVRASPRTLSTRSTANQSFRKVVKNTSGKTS
Sequence of BDNF/NT-3 growth factors receptor (Q16620 whole entry): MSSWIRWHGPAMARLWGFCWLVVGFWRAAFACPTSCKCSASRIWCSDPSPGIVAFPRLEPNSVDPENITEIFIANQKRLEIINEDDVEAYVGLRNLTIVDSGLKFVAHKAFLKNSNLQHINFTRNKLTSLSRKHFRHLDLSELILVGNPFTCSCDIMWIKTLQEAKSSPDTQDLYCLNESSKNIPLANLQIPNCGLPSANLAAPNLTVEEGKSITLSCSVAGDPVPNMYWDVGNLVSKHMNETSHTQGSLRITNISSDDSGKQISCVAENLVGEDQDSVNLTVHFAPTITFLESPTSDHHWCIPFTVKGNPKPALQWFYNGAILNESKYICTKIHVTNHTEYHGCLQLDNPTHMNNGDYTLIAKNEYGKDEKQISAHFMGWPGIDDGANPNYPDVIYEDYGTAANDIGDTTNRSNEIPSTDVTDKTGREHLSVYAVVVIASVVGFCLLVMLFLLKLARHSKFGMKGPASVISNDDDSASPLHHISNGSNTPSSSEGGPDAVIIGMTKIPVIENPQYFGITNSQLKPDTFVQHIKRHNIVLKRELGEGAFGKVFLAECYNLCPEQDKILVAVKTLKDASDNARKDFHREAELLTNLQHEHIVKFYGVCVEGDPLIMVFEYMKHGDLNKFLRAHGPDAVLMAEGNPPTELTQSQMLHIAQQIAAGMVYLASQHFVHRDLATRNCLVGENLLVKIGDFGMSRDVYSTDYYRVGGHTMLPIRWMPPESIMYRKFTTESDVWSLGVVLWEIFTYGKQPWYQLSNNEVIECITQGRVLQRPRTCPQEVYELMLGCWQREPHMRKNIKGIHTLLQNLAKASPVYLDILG
Sequence of Dual specificity mitogen-activated protein kinase kinase 1 (Homo sapiens) (Q02750 whole entry): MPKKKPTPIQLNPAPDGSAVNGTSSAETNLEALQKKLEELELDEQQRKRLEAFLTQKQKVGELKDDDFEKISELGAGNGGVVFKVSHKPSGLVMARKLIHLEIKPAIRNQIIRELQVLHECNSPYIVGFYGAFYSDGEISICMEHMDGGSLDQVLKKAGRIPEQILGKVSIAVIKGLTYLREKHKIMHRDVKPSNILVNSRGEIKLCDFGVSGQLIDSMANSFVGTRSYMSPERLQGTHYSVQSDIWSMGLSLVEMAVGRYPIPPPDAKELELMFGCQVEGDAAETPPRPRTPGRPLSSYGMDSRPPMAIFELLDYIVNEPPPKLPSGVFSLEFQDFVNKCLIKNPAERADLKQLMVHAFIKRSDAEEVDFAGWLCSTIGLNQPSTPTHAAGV
Sequence of Cyclin-dependent kinase 1/cyclin B1 (Homo sapiens) (P06493 whole entry, looked up): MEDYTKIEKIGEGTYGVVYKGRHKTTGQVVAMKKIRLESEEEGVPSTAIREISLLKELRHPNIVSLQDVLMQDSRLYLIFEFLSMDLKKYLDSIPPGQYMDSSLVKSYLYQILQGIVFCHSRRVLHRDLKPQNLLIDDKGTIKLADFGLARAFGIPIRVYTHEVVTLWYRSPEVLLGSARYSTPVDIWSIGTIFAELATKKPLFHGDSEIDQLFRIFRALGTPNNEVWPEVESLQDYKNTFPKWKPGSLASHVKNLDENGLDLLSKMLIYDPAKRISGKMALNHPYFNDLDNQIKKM
Sequence of Cyclin-dependent kinase 1/cyclin B1 (Homo sapiens) (P14635 whole entry, looked up): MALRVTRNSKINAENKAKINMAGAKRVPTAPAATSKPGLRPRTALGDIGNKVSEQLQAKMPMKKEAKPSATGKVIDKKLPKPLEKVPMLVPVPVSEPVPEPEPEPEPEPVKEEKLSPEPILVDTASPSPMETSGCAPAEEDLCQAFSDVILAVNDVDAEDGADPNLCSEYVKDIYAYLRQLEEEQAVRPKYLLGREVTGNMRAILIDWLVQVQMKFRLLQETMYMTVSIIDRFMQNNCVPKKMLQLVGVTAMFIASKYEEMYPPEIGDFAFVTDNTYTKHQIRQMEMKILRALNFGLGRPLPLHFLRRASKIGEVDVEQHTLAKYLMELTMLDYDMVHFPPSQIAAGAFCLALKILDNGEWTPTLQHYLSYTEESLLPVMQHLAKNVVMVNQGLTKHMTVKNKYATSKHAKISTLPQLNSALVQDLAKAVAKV
Sequence of Tyrosine-protein kinase Lck (Homo sapiens) (P06239 2-509 limits assumed): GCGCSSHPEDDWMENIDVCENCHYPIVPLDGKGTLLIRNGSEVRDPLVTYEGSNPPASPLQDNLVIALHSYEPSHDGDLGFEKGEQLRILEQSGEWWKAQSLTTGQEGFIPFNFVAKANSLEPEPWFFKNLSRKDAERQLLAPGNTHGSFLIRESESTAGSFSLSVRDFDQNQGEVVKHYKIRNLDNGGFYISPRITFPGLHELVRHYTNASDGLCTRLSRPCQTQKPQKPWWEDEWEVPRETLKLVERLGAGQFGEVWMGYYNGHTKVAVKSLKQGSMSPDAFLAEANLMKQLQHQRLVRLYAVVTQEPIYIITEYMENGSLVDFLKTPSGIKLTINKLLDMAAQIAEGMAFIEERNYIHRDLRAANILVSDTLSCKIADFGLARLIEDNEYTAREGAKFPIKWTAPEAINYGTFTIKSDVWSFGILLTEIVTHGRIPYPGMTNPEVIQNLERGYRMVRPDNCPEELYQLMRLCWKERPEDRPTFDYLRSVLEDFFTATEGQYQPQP
Sequence of Mitogen-activated protein kinase kinase kinase 11 (Q16584 whole entry): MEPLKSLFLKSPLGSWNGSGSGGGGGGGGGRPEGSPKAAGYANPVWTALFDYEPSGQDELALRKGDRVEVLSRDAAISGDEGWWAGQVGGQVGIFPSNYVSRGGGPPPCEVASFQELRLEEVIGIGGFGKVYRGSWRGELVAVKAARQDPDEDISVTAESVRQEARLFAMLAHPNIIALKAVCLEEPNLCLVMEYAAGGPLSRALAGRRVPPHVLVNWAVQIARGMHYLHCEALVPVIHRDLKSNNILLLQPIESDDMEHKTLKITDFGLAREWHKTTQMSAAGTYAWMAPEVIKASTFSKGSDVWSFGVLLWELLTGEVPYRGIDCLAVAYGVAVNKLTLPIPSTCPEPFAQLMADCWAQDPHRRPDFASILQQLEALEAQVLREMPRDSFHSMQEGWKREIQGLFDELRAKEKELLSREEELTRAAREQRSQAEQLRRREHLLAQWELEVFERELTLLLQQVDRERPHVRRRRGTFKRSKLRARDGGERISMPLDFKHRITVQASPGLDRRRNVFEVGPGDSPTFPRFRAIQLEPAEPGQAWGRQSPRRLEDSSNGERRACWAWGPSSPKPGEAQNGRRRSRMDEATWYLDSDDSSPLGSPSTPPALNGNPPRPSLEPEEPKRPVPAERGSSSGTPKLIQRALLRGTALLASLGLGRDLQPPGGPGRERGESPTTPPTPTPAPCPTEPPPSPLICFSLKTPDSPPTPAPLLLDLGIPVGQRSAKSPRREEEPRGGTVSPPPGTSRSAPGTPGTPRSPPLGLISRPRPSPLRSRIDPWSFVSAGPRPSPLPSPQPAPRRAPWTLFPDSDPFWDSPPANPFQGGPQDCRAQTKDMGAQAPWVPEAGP
Sequence of Mitogen-activated protein kinase 14 (Homo sapiens) (Q16539 whole entry): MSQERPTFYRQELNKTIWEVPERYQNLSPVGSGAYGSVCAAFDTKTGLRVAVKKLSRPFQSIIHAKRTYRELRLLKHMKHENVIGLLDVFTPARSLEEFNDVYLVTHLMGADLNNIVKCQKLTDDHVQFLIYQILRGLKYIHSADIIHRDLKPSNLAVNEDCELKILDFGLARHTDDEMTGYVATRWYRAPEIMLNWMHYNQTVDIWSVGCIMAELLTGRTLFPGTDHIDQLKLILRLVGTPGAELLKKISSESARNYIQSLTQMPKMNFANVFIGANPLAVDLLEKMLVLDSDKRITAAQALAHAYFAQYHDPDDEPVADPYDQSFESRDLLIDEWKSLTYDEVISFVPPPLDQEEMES

Usually inhibition stands for the change of the read-out against control, counted positive when it falls. The half-life is the time needed for the level to fall by half in the phase considered. Lower therefore signals fast loss. For orientation: EC50 means the concentration that produces a half-maximal response. As usually defined, the IC50 is the concentration needed to halve the response being measured. High values mean weaker potency, low ones greater potency. As usually defined, the Tmax is the time at which the peak concentration occurs. `N#Cc1ccnc(Nc2cc(C3CCN(C4COC4)CC3)n(C3CCCC3)n2)c1`: the inhibition entry in series [1] and in series [4] was “Active” throughout. For the same molecule, the inhibition in series [2] worked out at 0.6%; in [3], 8.4%; in series [5] it was 37.5%; in [7] it was 1.6%; in series [8], 5.2%; in series [9], 2.1%. Further, the inhibition in series [10] turned out to be 56%; in series [11] it was 13.5%; in series [12], 63.3%; in series [14] it was 14.6%; in series [15] it was 4%; in series [18], 11.6%. In addition, the inhibition is -3% in series [19], 23% in series [20], 5.7% in [23] and 1.3% in [24]. Also, the half-life in [6] is 102 min. In series [13], this molecule returned an EC50 of 2.15 µM. The results for the IC50 in series [16], in series [17] and in series [22] were > 10 µM, 1.19 µM and 0.464 µM, respectively. Further, in series [21], the Tmax was determined as 15 min.
